Experimental data: ChEMBL document CHEMBL1143448, “1,8-Naphthyridin-4-one derivatives as new ligands of A2A adenosine receptors” (Bioorg Med Chem Lett, 2005)

Tests used:
[1] = target: Adenosine receptor A2a (Bos taurus); assay: Inhibition of [3H]CGS-21680 binding to adenosine A2a receptor of bovine striatal membrane
Adenosine receptor A1 [2] = target: T1, Adenosine receptor A1 (Bos taurus, UniProt P28190); assay: Inhibition of [3H]CHA binding to adenosine A1 receptor of bovine brain cortical membrane
T1 sequence (P28190 whole entry): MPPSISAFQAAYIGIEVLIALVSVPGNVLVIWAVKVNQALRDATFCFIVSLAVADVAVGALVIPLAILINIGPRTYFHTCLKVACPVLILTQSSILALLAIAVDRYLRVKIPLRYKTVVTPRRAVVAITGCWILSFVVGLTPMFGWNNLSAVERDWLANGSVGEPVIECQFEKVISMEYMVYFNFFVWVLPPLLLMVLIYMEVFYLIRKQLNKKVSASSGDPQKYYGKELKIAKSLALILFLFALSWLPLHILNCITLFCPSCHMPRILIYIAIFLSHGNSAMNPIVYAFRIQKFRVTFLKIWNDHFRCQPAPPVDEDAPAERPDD
Method in brief: (§1)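 A1 affinity was taken from displacement of specific [3H]N6-cyclohexyladenosine ([3H]CHA, agonist radioligand) binding in bovine or human cortical membranes. Values are given as Ki in nM ± error.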

Adenosine receptor A1 [3] = target: T2, Adenosine receptor A1 (Homo sapiens, UniProt P30542); assay: Inhibition of [3H]CHA binding to adenosine A1 receptor of human brain cortical membrane
T2 sequence (P30542 whole entry): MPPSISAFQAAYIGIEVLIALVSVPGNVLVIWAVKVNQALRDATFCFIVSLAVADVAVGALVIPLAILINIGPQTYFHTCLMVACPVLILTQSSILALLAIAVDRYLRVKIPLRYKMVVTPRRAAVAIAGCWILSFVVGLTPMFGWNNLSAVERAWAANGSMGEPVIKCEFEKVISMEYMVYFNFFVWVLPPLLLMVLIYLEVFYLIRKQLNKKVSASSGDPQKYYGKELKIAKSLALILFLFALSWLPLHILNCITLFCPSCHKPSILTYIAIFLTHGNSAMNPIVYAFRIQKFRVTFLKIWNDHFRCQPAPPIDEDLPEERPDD
Method in brief: as §1

Adenosine receptor A2a = Adenosine receptor A2a (Homo sapiens, UniProt P29274); assay: Inhibition of [3H]CGS-21680 binding to adenosine A2a receptor of human striatal membrane
Method in brief: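 Competition binding to striatal membranes from bovine or human brain, measuring displacement of the specific binding of the tritiated agonist [3H]CGS21680 (2-[[p-(2-carboxyethyl)phenyl]ethyl]amino-5'-N-ethylcarboxamidoadenosine). Affinity reported as Ki (nM) ± error.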

Sequence of Adenosine receptor A2a (P29274 whole entry): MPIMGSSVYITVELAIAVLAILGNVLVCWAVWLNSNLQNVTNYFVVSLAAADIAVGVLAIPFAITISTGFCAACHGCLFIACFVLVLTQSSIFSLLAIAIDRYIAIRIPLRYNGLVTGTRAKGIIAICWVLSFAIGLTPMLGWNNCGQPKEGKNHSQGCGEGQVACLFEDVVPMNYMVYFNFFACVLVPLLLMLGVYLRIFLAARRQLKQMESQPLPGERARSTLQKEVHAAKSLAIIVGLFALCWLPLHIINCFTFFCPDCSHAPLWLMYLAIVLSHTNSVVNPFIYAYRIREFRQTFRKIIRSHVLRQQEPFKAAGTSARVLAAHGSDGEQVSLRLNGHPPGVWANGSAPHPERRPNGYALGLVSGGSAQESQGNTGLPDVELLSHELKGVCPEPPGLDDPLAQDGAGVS

| Ki [1] | Ki (Adenosine receptor A1 [2]) | Ki (Adenosine receptor A1 [3]) | Ki (Adenosine receptor A2a) | SMILES |
| --- | --- | --- | --- | --- |
| > 10000 nM | 677 nM |  |  | O=C(NCc1ccccc1)c1cnc2nc(NCc3ccccc3)ccc2c1O |
| 146 nM | 2860 nM |  |  | Cc1ccc2c(O)c(C(=O)NCc3ccc(N)cc3)cnc2n1 |
| 1170 nM | 2750 nM |  |  | O=C(NCc1ccccc1)c1cnc2ncccc2c1O |
| > 10000 nM | > 10000 nM |  |  | Cc1ccc2c(O)c(C(=O)OCc3ccccc3)cnc2n1 |
|  | 280 nM | 630 nM |  | Cc1ccc2c(O)c(C(=O)NCc3ccccc3)cnc2n1 |
| 3360 nM | 3340 nM | > 10000 nM | 5360 nM | Cc1ccc2c(N=[N+]=[N-])c(Cc3ccccc3)cnc2n1 |
| 57 nM | 122 nM |  |  | CN(C)c1ccc2c(O)c(C(=O)NCc3ccccc3)cnc2n1 |
|  | > 10000 nM |  |  | CC(=O)N(C(C)=O)c1ccc(CNC(=O)c2cnc3nc(C)ccc3c2O)cc1 |
| 67 nM | 586 nM |  |  | O=C(NCc1ccccc1)c1cnc2nc(Cl)ccc2c1O |
| 99 nM | 1630 nM |  |  | Cc1ccc2c(O)c(C(=O)NCc3ccc([N+](=O)[O-])cc3)cnc2n1 |
| 390 nM | 6000 nM | 5600 nM | 360 nM | Cc1ccc2c(O)c(C(=O)NC3CCC(C)CC3)cnc2n1 (configuration not stated) |
|  | > 10000 nM | > 10000 nM |  | Cc1ccc2c(O)c(C(=O)NN3CCN(C)CC3)cnc2n1 |
| 1430 nM | > 10000 nM | > 10000 nM | 640 nM | Cc1ccc2c(O)c(C(=O)NCCC(C)C)cnc2n1 |
|  | 977 nM |  |  | O=C(NCc1ccccc1)c1cnc2nc(NCCc3ccccc3)ccc2c1O |
| > 10000 nM | > 10000 nM |  |  | O=C(NCc1ccccc1)c1cnc2nc(N(CCO)CCO)ccc2c1O |
| 720 nM | 220 nM | > 10000 nM | > 10000 nM | Cc1ccc2c(NN)c(Cc3ccccc3)cnc2n1 |
|  | 8730 nM | 4160 nM |  | Cc1ccc2c(O)c(Cc3ccccc3Cl)cnc2n1 |
|  | > 10000 nM | > 10000 nM |  | Cc1ccc2c(NC3CCCCC3)c(Cc3ccccc3)cnc2n1 |
|  | 1740 nM | 1630 nM |  | Cc1ccc2c(O)c(C(=O)NCc3ccc(Cl)cc3)cnc2n1 |
|  | 1350 nM | 300 nM |  | Cc1ccc2c(O)c(C(=O)NCc3ccco3)cnc2n1 |

| Ki [1] | Ki (Adenosine receptor A1 [2]) | Ki (Adenosine receptor A1 [3]) | Ki (Adenosine receptor A2a) | SMILES |
| --- | --- | --- | --- | --- |
| 540 nM | 4490 nM | 6240 nM | 500 nM | Nc1ccc2c(O)c(C(=O)NCc3ccc(Cl)cc3)cnc2n1 |
|  | 970 nM | 630 nM |  | Nc1ccc2c(O)c(C(=O)NCc3ccccc3)cnc2n1 |
|  | > 10000 nM |  |  | O=C(NCc1ccccc1)c1cnc2[nH]c(=O)ccc2c1O |
|  | 1770 nM | 1650 nM |  | Cc1ccc2c(O)c(C(=O)NCc3ccc(F)cc3)cnc2n1 |
| 6780 nM | > 10000 nM |  |  | CC(=O)Nc1ccc2c(O)c(C(=O)NCc3ccccc3)cnc2n1 |
| 740 nM | > 10000 nM | 4370 nM | 2410 nM | COc1ccc(CNC(=O)c2cnc3nc(C)ccc3c2O)cc1 |
| > 10000 nM | > 10000 nM | 4180 nM | 3330 nM | Cc1ccc2c(O)c(Cc3ccccc3)cnc2n1 |
|  | > 10000 nM | > 10000 nM |  | Cc1ccc2c(O)c(CC(=O)NC3CCCCC3)cnc2n1 |
| > 10000 nM | > 10000 nM | > 10000 nM | 870 nM | Cc1ccc2c(O)c(CC(=O)NCc3ccccc3)cnc2n1 |
| 588 nM | 7590 nM |  |  | Cc1ccc2c(O)c(C(=O)NCc3ccc(NC(=O)c4ccccc4)cc3)cnc2n1 |
|  | 5320 nM |  |  | O=C(NCc1ccccc1)c1cnc2nc(Br)ccc2c1O |
| 140 nM | 680 nM | 730 nM | 150 nM | Cc1ccc2c(O)c(C(=O)NCCc3ccccc3)cnc2n1 |
|  | > 10000 nM |  |  | O=C(NCc1ccccc1)c1cnc2nc(NC3CCCCC3)ccc2c1O |
|  | > 10000 nM |  |  | CCOC(=O)c1cnc2nc(C)ccc2c1O |
|  | > 10000 nM | > 10000 nM |  | Cc1ccc2c(O)c(C(=O)NC3CCCCC3)cnc2n1 |
|  | > 10000 nM | > 10000 nM |  | Cc1ccc2c(Cl)c(Cc3ccccc3)cnc2n1 |
| 8660 nM | > 10000 nM | > 10000 nM | > 10000 nM | Cc1ccc2c(O)c(C(=O)NN3CCOCC3)cnc2n1 |
|  | 418 nM | 717 nM |  | Cc1ccc2c(O)c(C(=O)NC(C)c3ccccc3)cnc2n1 (configuration not stated) |
|  | 6330 nM |  |  | Cc1ccc2c(S)c(Cc3ccccc3)cnc2n1 |

| SMILES | Ki [1] | Ki (Adenosine receptor A1 [2]) | Ki (Adenosine receptor A1 [3]) | Ki (Adenosine receptor A2a) |
| --- | --- | --- | --- | --- |
| Cc1ccc(CNC(=O)c2cnc3nc(C)ccc3c2O)cc1 |  |  | 1580 nM |  |
